From ChEMBL document CHEMBL1135420, “Mode of action of 4-hydroxyphenylpyruvate dioxygenase inhibition by triketone-type inhibitors” (J Med Chem, 2002)

Target: 4-hydroxyphenylpyruvate dioxygenase (Sus scrofa, UniProt Q02110)
Test: Inhibition of pig liver 4-Hydroxyphenylpyruvate dioxygenase (4-HPPD) enzyme
Procedure, shortened: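 Spectrophotometric enol borate assay. Mixture: potassium phosphate/borate buffer (0.42 M H₃BO₃ brought to pH 6.2 with 0.17 M Na₃PO₄), 4-hydroxyphenylpyruvic acid (1.8 mM stock), reduced dichlorophenolindophenol with glutathione, and phenylpyruvate tautomerase. Equilibrated about 15 min at 308 nm, then enzyme added with varying inhibitor concentrations. Absorbance decrease at 308 nm followed for 15 min. IC50 from fit to v_i = v₀/(1+[I]/IC50).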

4-hydroxyphenylpyruvate dioxygenase, sequence (Q02110 whole entry): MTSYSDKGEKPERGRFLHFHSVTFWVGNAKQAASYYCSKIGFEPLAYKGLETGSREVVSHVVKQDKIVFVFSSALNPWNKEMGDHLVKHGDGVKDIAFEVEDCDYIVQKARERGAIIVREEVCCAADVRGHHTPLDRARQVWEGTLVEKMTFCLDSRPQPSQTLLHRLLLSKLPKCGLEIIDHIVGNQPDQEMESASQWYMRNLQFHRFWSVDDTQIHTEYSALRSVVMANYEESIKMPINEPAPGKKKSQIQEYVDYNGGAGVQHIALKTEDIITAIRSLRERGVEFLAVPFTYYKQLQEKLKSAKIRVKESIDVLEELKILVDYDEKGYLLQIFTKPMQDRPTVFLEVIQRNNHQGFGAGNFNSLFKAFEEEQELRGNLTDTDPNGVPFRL

SMILES | IC50
O=C1CCCC(=O)N1C(=O)c1ccccc1[N+](=O)[O-] | 60 µM
O=C1CCCC(O)=C1Cc1ccccc1[N+](=O)[O-] | 126 µM
COC1=C(C(=O)c2ccccc2[N+](=O)[O-])C(=O)CCC1 | 52 µM
O=C1CCCC(=O)C1=C(O)c1ccccc1[N+](=O)[O-] | 0.16 µM

Continued by falling IC50, values first:

IC50 | SMILES
250 µM | O=C1CCCC(=O)N1Cc1ccccc1[N+](=O)[O-]
64 µM | O=C1CCCC(Cl)=C1C(=O)c1ccccc1[N+](=O)[O-]
50 µM | O=C1CCCC(=O)C1=C(NO)c1ccccc1[N+](=O)[O-]
0.7 µM | O=C1CCCC/C1=C(/O)c1ccccc1[N+](=O)[O-]
0.53 µM | O=C1CCC=C(Cl)/C1=C(/O)c1ccccc1[N+](=O)[O-]
